Our source for the MIC values is ChEMBL document CHEMBL1138269, “Antimicrobial lexitropsins containing amide, amidine, and alkene linking groups” (J Med Chem, 2007).

Holding throughout (format): functional
Assay [1] relates to Staphylococcus aureus. Description: Antibacterial activity against methicillin-sensitive Staphylococcus aureus NCTC 6571. The note with it: Staphylococcus aureus, NCTC 6571; read-out: MIC. A digest of the protocol:
(§1)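 Broth microdilution in Mueller-Hinton broth. Samples were dissolved in sterile water to 200 µg mL-1 as the working solution and doubling dilutions were made across rows. Plates were incubated at 37 °C and inspected visually, with resazurin added as growth indicator. MIC reported in µg mL-1.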

Assay [2] deals with Staphylococcus aureus. Description: Antibacterial activity against methicillin-resistant Staphylococcus aureus clinical isolate 4. A digest of the protocol:
(§2)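 Broth microdilution MIC against clinical S. aureus isolates (incl. MRSA), run per NCCLS guidelines in 96-well plates. Test sample dissolved in sterile water to a 200 µg mL-1 working concentration, then doubling dilutions in Mueller-Hinton broth. Incubated at 37 °C, growth read visually plus resazurin indicator. MIC reported in µg/mL.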

In assay [3] the test system is Aspergillus niger. Description: Antifungal activity against Aspergillus niger IMI 149007. A digest of the protocol: (§3)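 Antifungal microdilution in Sabouraud broth. Test sample at 200 µg mL-1 working solution in sterile water was serially doubled down successive rows. Incubation was at 25 °C, followed by visual growth check and addition of resazurin indicator. Read-out is MIC in µg mL-1.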

Assay [4] deals with Enterococcus faecalis. Description: Antibacterial activity against Streptococcus faecalis NCTC 775. Particulars: Enterococcus faecalis, NCTC 775; read-out: MIC. A digest of the protocol:
as §1

Assay [5] deals with Staphylococcus aureus. Description: Antibacterial activity against methicillin-resistant Staphylococcus aureus clinical isolate 1. The gist of the method:
as §2

Assay [6] relates to Mycolicibacterium fortuitum. Description: Antibacterial activity against Mycobacterium fortuitum NCTC 10394. A digest of the protocol: as §1
The subject of assay [7] is Staphylococcus aureus. Description: Antibacterial activity against methicillin-resistant Staphylococcus aureus clinical isolate 3. A digest of the protocol: as §2
For assay [8], the system named is Candida albicans. Description: Antifungal activity against Candida albicans NCPF 3179. The note with it: Candida albicans; read-out: MIC. A digest of the protocol:
as §3

In assay [9] the test system is Staphylococcus aureus. Description: Antibacterial activity against methicillin-resistant Staphylococcus aureus clinical isolate 5. The gist of the method: as §2
The subject of assay [10] is Staphylococcus aureus. Description: Antibacterial activity against methicillin-resistant Staphylococcus aureus clinical isolate 2. The gist of the method: as §2

Converted amounts (≈) assume the structure as drawn. Some results are limits rather than exact numbers.

`CN(C)CCCNC(=O)c1cc(NC(=O)c2cc(NC(=O)c3cc(/C=C/c4ccc([N+](=O)[O-])cc4)cn3C)cn2C)cn1C`: the minimum inhibitory concentration (MIC) was 50 µg/mL (≈ 83.2 µM) in assay [1]; greater than 64 µg/mL in assay [2]; greater than 50 µg/mL in assay [3]; 50 µg/mL (≈ 83.2 µM) in assay [4]; greater than 64 µg/mL in [5]; greater than 50 µg/mL in [6]. Also, the MIC in assay [7] is greater than 64 µg/mL; in [8], greater than 50 µg/mL; in [9], greater than 64 µg/mL; in assay [10], greater than 64 µg/mL.

Consider `CC(C)c1sc(NC(=O)c2cc(NC(=O)c3cc(NC(=O)c4ccc5c(c4)OCO5)cn3C)cn2C)nc1C(=O)NCCCN(C)C`, for which the MIC was 13 µg/mL (≈ 19.6 µM) in [1]; 64 µg/mL (≈ 96.6 µM) in assay [2]; greater than 50 µg/mL in [3]; 25 µg/mL (≈ 37.7 µM) in assay [4]; 8 µg/mL (≈ 12.1 µM) in assay [5]; greater than 50 µg/mL in assay [6]. The MIC was 64 µg/mL (≈ 96.6 µM) in assay [7], greater than 50 µg/mL in assay [8], 64 µg/mL (≈ 96.6 µM) in assay [9] and 64 µg/mL (≈ 96.6 µM) in [10].

With `CC(=N)Nc1cc(C(=O)Nc2cc(C(=O)Nc3cc(C(=O)NCCN4CCOCC4)n(C)c3)n(C)c2)n(C)c1`, the MIC in assay [1] was 50 µg/mL (≈ 93 µM); in [3] it was 50 µg/mL (≈ 93 µM); in [4] it was greater than 50 µg/mL; in assay [6], greater than 50 µg/mL; in [8], greater than 50 µg/mL.

In the case of `COc1cccc(C(=O)Nc2ccc(C(=O)Nc3cc(C(=O)Nc4cc(C(=O)NCCN5CCOCC5)n(C)c4)n(C)c3)cc2)c1`, the MIC in [1], in assay [3], in assay [4], in assay [6] and in assay [8] was greater than 50 µg/mL in each case.

On to `CC(C)n1cc(NC(=O)c2cc(NC(=O)c3ccc(Cl)c(Cl)n3)cn2C)cc1C(=O)Nc1cc(C(=O)NCCCN(C)C)n(C)c1`, for which the MIC in assay [1] was 6 µg/mL (≈ 8.95 µM); in assay [3] it was 50 µg/mL (≈ 74.6 µM); in assay [4], 50 µg/mL (≈ 74.6 µM); in [6] it was greater than 50 µg/mL; in assay [8], greater than 50 µg/mL.

Consider `COc1cccc(C(=N)Nc2cc(C(=O)Nc3cc(C(=O)Nc4nc(C(=O)NCCCN(C)C)c(CCC(C)C)s4)n(C)c3)n(C)c2)c1`, for which the MIC in [1] is 3 µg/mL (≈ 4.44 µM); in assay [3], greater than 50 µg/mL; in assay [4] it was 13 µg/mL (≈ 19.2 µM); in [6], greater than 50 µg/mL; in assay [8], greater than 50 µg/mL.

On to `CN(C)CCCn1cnc(NC(=O)c2cc(NC(=O)c3cc(NC=O)cn3C)cn2C)c1`, for which the MIC in [1], in [3], in [4], in assay [6] and in [8] was greater than 50 µg/mL throughout.

Consider `Cn1cc(NC(=O)c2cc(NC(=O)c3ccc(/C=C/c4nc5ccccc5s4)cc3)cn2C)cc1C(=O)NCCN1CCOCC1`, for which the MIC in assay [1] is 25 µg/mL (≈ 39.2 µM); in [3], greater than 50 µg/mL; in assay [4], 25 µg/mL (≈ 39.2 µM); in assay [6], greater than 50 µg/mL; in assay [8], greater than 50 µg/mL.

In the case of `CC(C)CCc1sc(NC(=O)c2cc(NC(=O)c3ccc(/C=C/c4ccc5ccccc5c4)cc3)cn2C)nc1C(=O)NCCN1CCOCC1`, the MIC in assay [1], in assay [3], in [4], in assay [6] and in assay [8] was greater than 50 µg/mL each time.

Consider `CC(C)c1sc(NC(=O)c2cc(NC(=O)c3cc(NC(=O)c4cc5ccccc5cn4)cn3C)cn2C)nc1C(=O)NCCN1CCOCC1`, for which the minimum inhibitory concentration (MIC) in [1], in assay [3], in [4], in assay [6] and in [8] was greater than 50 µg/mL in each case.

Consider `COc1cccc(C(=N)Nc2cc(C(=O)Nc3cc(C(=O)Nc4cc(C(=O)NCCCN(C)C)n(C)c4)n(C)c3)n(C)c2)c1`, for which the MIC in assay [1] is 25 µg/mL (≈ 41.5 µM); in assay [3] it was 25 µg/mL (≈ 41.5 µM); in assay [4] it was greater than 50 µg/mL; in assay [6], greater than 50 µg/mL; in assay [8], greater than 50 µg/mL.

For the molecule `COc1cccc(C(=O)Nc2cc(C(=O)Nc3cc(C(=O)Nc4cn(CCCN(C)C)cn4)n(C)c3)n(C)c2)c1`, the MIC in [1], in assay [3], in assay [4], in assay [6] and in assay [8] was greater than 50 µg/mL in each case.
